Experimental data: ChEMBL document CHEMBL3526048, “In vitro metabolism of rivoglitazone, a novel peroxisome proliferator-activated receptor γ agonist, in rat, monkey, and human liver microsomes and freshly isolated hepatocytes” (Drug Metab Dispos, 2011)

How the values were obtained:
[1] = Drug level in cynomolgus monkey liver microsomes treated with [14C]-rivoglitazone at 20 uM after 2 hrs by radio-HPLC/LC-MS/MS analysis in presence of NADPH-generating system and NADPH-generating system/SAM; assay type: ADME, Macaca fascicularis
Summary of the method: (§1)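 Pooled male liver microsomes (1 mg/ml protein; rat from 94 Sprague-Dawley, monkey from 8 cynomolgus, human from 23 donors) were incubated with [¹⁴C]rivoglitazone (20 μM). Buffer: 10 mM potassium phosphate (pH 7.4). Cofactors: NADPH-generating system (2 mM NADP⁺, 20 mM G6P, 2 U/ml G6PDH, 10 mM MgCl₂), with or without 2 mM SAM. Incubation 2 h at 37°C with shaking; controls lacked NADPH system and SAM alone. Acetonitrile stop, radio-HPLC plus LC-MS.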

[2] = system: Liver microsome; assay: Drug level in human liver microsomes treated with [14C]-rivoglitazone at 20 uM after 2 hrs by radio-HPLC/LC-MS/MS analysis in presence of NADPH-generating system and NADPH-generating system/SAM; assay type: ADME; summary of the method: as §1
[3] = biological target: T1, Cytochrome P450 1A2 (Homo sapiens, UniProt P05177); assay: Activity of human CYP1A2 expressed in microsomes isolated from baculovirus infected insect cell assessed as enzyme-mediated compound formation treated with [14C]-rivoglitazone at 20 uM after 2 hrs by radio-HPLC/LC-MS/MS analysis in presence of NADPH-generating system and NADPH-generating system/SAM; assay type: ADME
T1 sequence (P05177 whole entry): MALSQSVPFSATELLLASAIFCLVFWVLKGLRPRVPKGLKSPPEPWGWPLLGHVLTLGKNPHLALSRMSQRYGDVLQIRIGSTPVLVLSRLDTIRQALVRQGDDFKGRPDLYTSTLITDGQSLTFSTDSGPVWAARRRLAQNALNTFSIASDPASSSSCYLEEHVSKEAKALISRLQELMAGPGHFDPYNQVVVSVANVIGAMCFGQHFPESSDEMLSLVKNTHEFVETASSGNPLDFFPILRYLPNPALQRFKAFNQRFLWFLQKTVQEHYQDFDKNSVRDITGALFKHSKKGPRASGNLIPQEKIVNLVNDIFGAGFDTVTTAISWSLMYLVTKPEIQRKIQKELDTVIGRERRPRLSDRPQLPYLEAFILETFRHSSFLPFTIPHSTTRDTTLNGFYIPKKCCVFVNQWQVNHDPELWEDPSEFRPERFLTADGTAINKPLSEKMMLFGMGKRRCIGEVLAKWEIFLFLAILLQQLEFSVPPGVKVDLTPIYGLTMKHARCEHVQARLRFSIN
Summary of the method: (§2)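 Baculovirus/insect-cell microsomes expressing single human CYPs, 1 mg/ml protein, with 50 mM potassium phosphate (pH 7.4) or 100 mM Tris-HCl (pH 7.5). NADPH-generating system: 2 mM NADP⁺, 20 mM glucose 6-phosphate, 2 units/ml G6PDH, 10 mM MgCl₂. [¹⁴C]rivoglitazone at 20 μM, 2 h at 37°C with shaking. Control used insect-cell control supersomes. Stopped with acetonitrile; supernatant concentrated under nitrogen; metabolites analysed by radio-HPLC, LC-MS and LC-MS/MS.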

[4] = biological target: Cytochrome P450 2D6 (Homo sapiens, UniProt P10635); assay: Activity of human CYP2D6 expressed in microsomes isolated from baculovirus infected insect cell assessed as enzyme-mediated compound formation treated with [14C]-rivoglitazone at 20 uM after 2 hrs by radio-HPLC/LC-MS/MS analysis in presence of NADPH-generating system and NADPH-generating system/SAM; assay type: ADME
[5] = biological target: Cytochrome P450 3A4 (Homo sapiens, UniProt P08684); assay: Activity of human CYP3A4 expressed in microsomes isolated from baculovirus infected insect cell assessed as enzyme-mediated compound formation treated with [14C]-rivoglitazone at 20 uM after 2 hrs by radio-HPLC/LC-MS/MS analysis in presence of NADPH-generating system and NADPH-generating system/SAM; assay type: ADME
[6] = system: Hepatocyte; assay: Drug level in rat hepatocytes treated with [14C]-rivoglitazone at 30 uM after 3 hrs by radio-HPLC/LC-MS/MS analysis in presence of NADPH-generating system and NADPH-generating system/SAM; assay type: ADME, cell-based
[7] = Retention time of the compound by LC-MS/MS analysis; assay type: physicochemical
Summary of the method: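 LC-MS/MS used a YMC-Pack ODS-A column (1.5 × 150 mm, 5 μm) at 30°C, 0.1 ml/min. Mobile phase was water and acetonitrile, each with 0.01% TFA. Gradient: 12→60% B over 30 min, →90% B over 5 min, hold 5 min. Detection was UV 220 nm with positive ESI Q-TOF (capillary 3300 V, cone 45 V), collision energy 20 eV and xenon as collision gas.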

[8] = Drug level in po dosed monkey bile treated with [14C]-rivoglitazone; assay type: ADME, organism-based, Macaca mulatta; settings: rhesus monkey, in vivo
[9] = system: Hepatocyte; assay: Drug level in human hepatocytes treated with [14C]-rivoglitazone at 30 uM after 3 hrs by radio-HPLC/LC-MS/MS analysis in presence of NADPH-generating system and NADPH-generating system/SAM; assay type: ADME, cell-based
[10] = biological target: Cytochrome P450 2C9 (Homo sapiens, UniProt P11712); assay: Activity of human CYP2C9 expressed in microsomes isolated from baculovirus infected insect cell assessed as enzyme-mediated compound formation treated with [14C]-rivoglitazone at 20 uM after 2 hrs by radio-HPLC/LC-MS/MS analysis in presence of NADPH-generating system and NADPH-generating system/SAM; assay type: ADME
[11] = biological target: Cytochrome P450 2C19 (Homo sapiens, UniProt P33261); assay: Activity of human CYP2C19 expressed in microsomes isolated from baculovirus infected insect cell assessed as enzyme-mediated compound formation treated with [14C]-rivoglitazone at 20 uM after 2 hrs by radio-HPLC/LC-MS/MS analysis in presence of NADPH-generating system and NADPH-generating system/SAM; assay type: ADME; summary of the method: as §2
[12] = system: Liver microsome; assay: Drug level in Sprague-Dawley rat liver microsomes treated with [14C]-rivoglitazone at 20 uM after 2 hrs by radio-HPLC/LC-MS/MS analysis in presence of NADPH-generating system and NADPH-generating system/SAM; assay type: ADME; summary of the method: as §1
[13] = system: Plasma; assay: Drug level in po dosed monkey plasma treated with [14C]-rivoglitazone; assay type: ADME, organism-based, Macaca mulatta; settings: rhesus monkey, in vivo
[14] = biological target: Cytochrome P450 3A5 (Homo sapiens, UniProt P20815); assay: Activity of human CYP3A5 expressed in microsomes isolated from baculovirus infected insect cell assessed as enzyme-mediated compound formation treated with [14C]-rivoglitazone at 20 uM after 2 hrs by radio-HPLC/LC-MS/MS analysis in presence of NADPH-generating system and NADPH-generating system/SAM; assay type: ADME
Summary of the method: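 cDNA-expressed human CYP3A5 in baculovirus-insect-cell microsomes (1 mg/ml protein) was incubated with [¹⁴C]rivoglitazone (20 μM) in 50 mM potassium phosphate (pH 7.4) or 100 mM Tris-HCl (pH 7.5). NADPH-generating system: 2 mM NADP⁺, 20 mM glucose 6-phosphate, 2 units/ml G6PDH, 10 mM MgCl₂. Incubation ran 2 h at 37°C with shaking; insect-cell control supersomes served as control. Acetonitrile stop, supernatant concentrated, then radio-HPLC, LC-MS and LC-MS/MS.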

[15] = biological target: T2, Cytochrome P450 2C8 (Homo sapiens, UniProt P10632); assay: Activity of human CYP2C8 expressed in microsomes isolated from baculovirus infected insect cell assessed as enzyme-mediated compound formation treated with [14C]-rivoglitazone at 20 uM after 2 hrs by radio-HPLC/LC-MS/MS analysis in presence of NADPH-generating system and NADPH-generating system/SAM; assay type: ADME; summary of the method: as §2
T2 sequence (P10632 whole entry): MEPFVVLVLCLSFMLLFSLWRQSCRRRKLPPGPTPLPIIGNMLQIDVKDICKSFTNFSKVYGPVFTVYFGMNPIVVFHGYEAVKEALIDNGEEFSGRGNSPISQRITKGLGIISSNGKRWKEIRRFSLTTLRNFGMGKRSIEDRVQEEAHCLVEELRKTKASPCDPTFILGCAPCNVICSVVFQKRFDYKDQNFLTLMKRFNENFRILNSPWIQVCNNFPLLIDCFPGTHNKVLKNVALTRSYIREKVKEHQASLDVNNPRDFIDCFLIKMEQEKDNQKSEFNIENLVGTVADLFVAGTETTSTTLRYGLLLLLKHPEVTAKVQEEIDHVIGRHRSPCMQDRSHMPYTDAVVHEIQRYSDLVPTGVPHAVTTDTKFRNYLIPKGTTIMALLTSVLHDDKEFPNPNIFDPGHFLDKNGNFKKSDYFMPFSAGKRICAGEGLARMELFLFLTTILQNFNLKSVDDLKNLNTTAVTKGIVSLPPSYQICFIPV

[16] = Drug level in po dosed monkey liver microsomes treated with [14C]-rivoglitazone; assay type: ADME, organism-based, Macaca mulatta; settings: rhesus monkey, in vivo

Chain of Cytochrome P450 3A4 (P08684 whole entry): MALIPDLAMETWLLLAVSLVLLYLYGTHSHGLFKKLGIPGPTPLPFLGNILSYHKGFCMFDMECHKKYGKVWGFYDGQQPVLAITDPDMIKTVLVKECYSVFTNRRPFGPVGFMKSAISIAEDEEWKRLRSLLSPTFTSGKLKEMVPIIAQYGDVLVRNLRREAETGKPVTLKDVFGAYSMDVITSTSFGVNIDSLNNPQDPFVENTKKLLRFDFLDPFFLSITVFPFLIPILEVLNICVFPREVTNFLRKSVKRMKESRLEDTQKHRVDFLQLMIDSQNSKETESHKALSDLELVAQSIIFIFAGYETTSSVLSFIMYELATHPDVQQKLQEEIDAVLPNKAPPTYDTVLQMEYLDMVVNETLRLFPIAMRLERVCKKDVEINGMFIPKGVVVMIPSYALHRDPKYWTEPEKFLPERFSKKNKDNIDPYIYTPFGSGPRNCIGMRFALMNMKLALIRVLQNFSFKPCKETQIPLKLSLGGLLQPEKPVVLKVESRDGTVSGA
Chain of Cytochrome P450 2C9 (P11712 whole entry): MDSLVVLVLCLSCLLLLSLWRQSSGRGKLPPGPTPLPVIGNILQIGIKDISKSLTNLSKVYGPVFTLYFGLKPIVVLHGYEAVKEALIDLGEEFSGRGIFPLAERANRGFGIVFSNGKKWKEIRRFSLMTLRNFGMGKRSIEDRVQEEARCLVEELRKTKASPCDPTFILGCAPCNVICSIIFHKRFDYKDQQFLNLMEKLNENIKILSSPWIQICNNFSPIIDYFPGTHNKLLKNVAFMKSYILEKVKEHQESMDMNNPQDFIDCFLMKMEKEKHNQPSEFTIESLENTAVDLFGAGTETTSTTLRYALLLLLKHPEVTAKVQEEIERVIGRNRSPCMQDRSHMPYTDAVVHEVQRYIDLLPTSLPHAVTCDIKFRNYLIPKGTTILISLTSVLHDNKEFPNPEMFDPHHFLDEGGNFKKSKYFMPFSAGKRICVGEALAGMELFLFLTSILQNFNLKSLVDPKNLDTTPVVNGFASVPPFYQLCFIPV
Chain of Cytochrome P450 2C19 (P33261 whole entry): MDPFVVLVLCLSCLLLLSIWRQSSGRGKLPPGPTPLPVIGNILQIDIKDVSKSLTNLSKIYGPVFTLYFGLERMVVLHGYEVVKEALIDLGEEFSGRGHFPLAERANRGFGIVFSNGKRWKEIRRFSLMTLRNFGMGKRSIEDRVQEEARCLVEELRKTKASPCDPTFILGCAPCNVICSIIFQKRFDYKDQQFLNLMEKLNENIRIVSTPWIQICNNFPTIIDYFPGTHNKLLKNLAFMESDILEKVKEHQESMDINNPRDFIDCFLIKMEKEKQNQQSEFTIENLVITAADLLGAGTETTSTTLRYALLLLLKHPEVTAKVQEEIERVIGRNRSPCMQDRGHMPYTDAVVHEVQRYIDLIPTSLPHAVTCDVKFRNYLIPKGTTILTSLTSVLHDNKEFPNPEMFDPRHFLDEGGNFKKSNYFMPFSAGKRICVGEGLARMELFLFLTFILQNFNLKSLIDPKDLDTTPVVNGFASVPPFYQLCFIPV
Chain of Cytochrome P450 2D6 (P10635 whole entry): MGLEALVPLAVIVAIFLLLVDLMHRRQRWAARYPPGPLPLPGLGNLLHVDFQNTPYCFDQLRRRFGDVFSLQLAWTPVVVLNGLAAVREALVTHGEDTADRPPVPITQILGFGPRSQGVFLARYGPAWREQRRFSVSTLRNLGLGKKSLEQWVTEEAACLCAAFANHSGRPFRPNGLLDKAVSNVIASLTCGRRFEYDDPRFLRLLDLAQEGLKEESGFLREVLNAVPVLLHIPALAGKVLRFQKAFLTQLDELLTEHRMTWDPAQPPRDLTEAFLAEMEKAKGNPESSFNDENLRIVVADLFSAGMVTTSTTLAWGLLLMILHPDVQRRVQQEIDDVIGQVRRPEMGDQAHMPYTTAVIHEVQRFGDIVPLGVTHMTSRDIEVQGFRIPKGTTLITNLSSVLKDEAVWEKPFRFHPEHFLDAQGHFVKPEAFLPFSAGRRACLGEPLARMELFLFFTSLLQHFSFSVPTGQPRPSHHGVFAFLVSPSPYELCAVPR
Chain of Cytochrome P450 3A5 (P20815 whole entry): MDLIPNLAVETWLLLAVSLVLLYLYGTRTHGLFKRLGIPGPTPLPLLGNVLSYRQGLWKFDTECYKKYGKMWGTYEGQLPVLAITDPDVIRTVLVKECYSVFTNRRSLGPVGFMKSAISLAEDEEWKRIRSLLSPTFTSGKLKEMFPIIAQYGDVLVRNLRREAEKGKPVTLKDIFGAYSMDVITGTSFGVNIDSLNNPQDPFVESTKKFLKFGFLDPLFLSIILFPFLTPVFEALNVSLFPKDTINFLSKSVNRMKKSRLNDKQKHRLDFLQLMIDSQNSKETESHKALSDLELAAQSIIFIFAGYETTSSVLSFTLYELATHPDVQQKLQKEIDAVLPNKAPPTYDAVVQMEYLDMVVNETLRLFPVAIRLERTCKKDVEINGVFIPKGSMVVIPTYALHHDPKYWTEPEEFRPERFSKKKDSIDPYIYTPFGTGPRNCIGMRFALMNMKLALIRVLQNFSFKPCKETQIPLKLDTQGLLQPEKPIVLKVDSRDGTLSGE

Drug metabolism [1]: metabolite_detected
Drug metabolism [2]: metabolite_detected
Drug metabolism [3]: metabolite_detected
Drug metabolism [4]: metabolite_detected
Drug metabolism [5]: metabolite_detected
Drug metabolism [6]: metabolite_detected
Retention_time [7]: 20.9 min
Drug metabolism [8]: metabolite_detected
Drug metabolism [9]: metabolite_detected
Drug metabolism [10]: metabolite_detected
Drug metabolism [11]: metabolite_detected
Drug metabolism [12]: metabolite_detected
Drug metabolism [13]: metabolite_detected
Drug metabolism [14]: metabolite_detected
Drug metabolism [15]: metabolite_detected
Drug metabolism [16]: metabolite_detected
Structure (SMILES): COc1ccc2nc(COc3ccc(CC4SC(=O)NC4=O)cc3)[nH]c2c1 (stereo unspecified)
